Test results: ChEMBL document CHEMBL3864151, “Discovery of imidazopyridazines as potent Pim-1/2 kinase inhibitors” (Bioorg Med Chem Lett, 2016)
In brackets after ≈: the same amount, converted by molar mass. Activity calls are given as the source filed them. No cut-off for these calls is given here.

Legend:
[1] = system: Receptor-type tyrosine-protein kinase FLT3 (Homo sapiens), P36888 [D835Y]; assay: Competitive binding affinity to partial length […] human FLT3 D835Y expressed in bacterial expression system at 10 uM by kinomescan method relative to control
Procedure, shortened: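 Single-concentration (10 µM) screen in the scanMAX competition-binding panel of protein and lipid kinases and their common mutants. Binding is expressed as percentage of control (POC).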

[2] = Antiproliferative activity against human SKMM-2 cells after 72 hrs by CellTiter-Glo assay; type: functional, cell-based; details: SK-MM-2, 72 h
[3] = Antiproliferative activity against human RPMI8226 cells after 72 hrs by CellTiter-Glo assay; type: functional, cell-based; details: RPMI-8226, 72 h
[4] = biological target: Homeodomain-interacting protein kinase 3 (Homo sapiens) (UniProt Q9H422); assay: Competitive binding affinity to partial length wild type human HIPK3 expressed in mammalian expression system at 10 uM by kinomescan method relative to control
Procedure, shortened: (§1)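 DiscoveRX scanMAX kinase panel of protein and lipid kinases and common mutants; competitive binding of compound at 10 µM expressed as percentage of control (POC).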

[5] = Volume of distribution at steady state in Sprague-Dawley rat at 2 mg/kg, iv; type: ADME, organism-based; details: in vivo, read-out: Vdss
Procedure, shortened: (§2)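 Male Sprague Dawley rats, 3 animals per dosing route, mean values. iv dose 2 mg/kg as a solution in DMSO; po dose 5 mg/kg in 1% Tween 80, 2% HPMC, 97% water/methanesulfonic acid pH 2.2.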

[6] = Clearance in Sprague-Dawley rat at 2 mg/kg, iv relative to liver blood flow; type: ADME, organism-based; details: in vivo; procedure, shortened: as §2
[7] = Oral bioavailability in Sprague-Dawley rat at 5 mg/kg; type: ADME, organism-based; details: in vivo; procedure, shortened: as §2
[8] = Aqueous solubility in pH 7.4 PBS after 48 to 72 hrs by HPLC analysis; type: physicochemical
Procedure, shortened: (§3)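 Aqueous solubility determined in 0.01N HCl, PBS (pH 7.4) and FaSIF (pH 6.8).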

[9] = Aqueous solubility in 0.01N HCl after 48 to 72 hrs by HPLC analysis; type: physicochemical; procedure, shortened: as §3
[10] = biological target: Mitogen-activated protein kinase 13 (Homo sapiens) (UniProt O15264); assay: Competitive binding affinity to full length wild type human p38delta expressed in bacterial expression system at 10 uM by kinomescan method relative to control; procedure, shortened: as §1
KMS-12-BM [11] = assay: Induction of apoptosis in human KMS-12-BM cells assessed as increase in cleaved-PARP levels at […] after 4 to 72 hrs by Western blot method; type: functional, cell-based
[12] = biological target: Mitogen-activated protein kinase 15 (Homo sapiens) (UniProt Q8TD08); assay: Competitive binding affinity to partial length wild type human ERK8 expressed in bacterial expression system at 10 uM by kinomescan method relative to control; procedure, shortened: as §1
[13] = biological target: Serine/threonine-protein kinase VRK2 (Homo sapiens) (UniProt Q86Y07); assay: Competitive binding affinity to partial length wild type human VRK2 expressed in mammalian expression system at 10 uM by kinomescan method relative to control; procedure, shortened: as §1
[14] = Mean residence time in Sprague-Dawley rat at 2 mg/kg, iv; type: ADME, organism-based; details: in vivo; procedure, shortened: as §2
[15] = Antiproliferative activity against human KMM1 cells after 72 hrs by CellTiter-Glo assay; type: functional, cell-based; details: KMM-1, 72 h
[16] = biological target: Glycogen synthase kinase-3 beta (Homo sapiens) (UniProt P49841); assay: Competitive binding affinity to full length wild type human GSK3B expressed in mammalian expression system at 10 uM by kinomescan method relative to control; procedure, shortened: as §1
[17] = Antiproliferative activity against human KMS-12-BM cells after 72 hrs by CellTiter-Glo assay; type: functional, cell-based
[18] = Antiproliferative activity against human JJN-3 cells after 72 hrs by CellTiter-Glo assay; type: functional, cell-based; details: JJN-3, 72 h
[19] = biological target: Casein kinase II subunit alpha (Homo sapiens) (UniProt P68400); assay: Competitive binding affinity to full length wild type human CSNK2A1 expressed in mammalian expression system at 10 uM by kinomescan method relative to control; procedure, shortened: as §1
[20] = Antiproliferative activity against PTEN-deficient human OPM2 cells after 72 hrs by CellTiter-Glo assay; type: functional, cell-based; details: OPM-2, 72 h
[21] = biological target: Casein kinase II subunit alpha' (Homo sapiens) (UniProt P19784); assay: Competitive binding affinity to full length wild type human CSNK2A2 expressed in mammalian expression system at 10 uM by kinomescan method relative to control; procedure, shortened: as §1
MDR1 = assay: Permeability in rat LLC-PK1 cells expressing MDR1
[22] = Antiproliferative activity against human NCI-H929 cells after 72 hrs by CellTiter-Glo assay; type: functional, cell-based; details: NCI-H929, 72 h
[23] = biological target: Glycogen synthase kinase-3 alpha (Homo sapiens) (UniProt P49840); assay: Competitive binding affinity to full length wild type human GSK3A expressed in bacterial expression system at 10 uM by kinomescan method relative to control; procedure, shortened: as §1
[24] = Antiproliferative activity against human KMS11 cells after 72 hrs by CellTiter-Glo assay; type: functional, cell-based; details: KMS-11, 72 h
[25] = Aqueous solubility in pH 6.8 FsSIF after 48 to 72 hrs by HPLC analysis; type: physicochemical; procedure, shortened: as §3
KMS-12-BM [26] = assay: Induction of apoptosis in human KMS-12-BM cells assessed as increase in cleaved caspase 7 levels at […] after 4 to 72 hrs by Western blot method; type: functional, cell-based
Homo sapiens = organism: Homo sapiens; assay: Competitive binding affinity to wild type human DYRK at 10 uM by kinomescan method relative to control; procedure, shortened: as §1
[27] = biological target: Serine/threonine-protein kinase TAO1 (Homo sapiens) (UniProt Q7L7X3); assay: Competitive binding affinity to partial length wild type human TAOK1 expressed in mammalian expression system at 10 uM by kinomescan method relative to control; procedure, shortened: as §1
[28] = AUC (0 to infinity) in Sprague-Dawley rat at 5 mg/kg, po; type: ADME, organism-based; set-up: dose 5 mg/kg, route oral, time infinity; details: in vivo; procedure, shortened: as §2
KMS-12-BM [29] = assay: Induction of apoptosis in human KMS-12-BM cells assessed as increase in cleaved caspase 6 levels at […] after 4 to 72 hrs by Western blot method; type: functional, cell-based
[30] = Intrinsic clearance in human liver microsomes at 1 uM after 30 mins by LC-MS HRMS analysis; type: ADME; details: read-out: CLH
[31] = biological target: Homeodomain-interacting protein kinase 1 (Homo sapiens) (UniProt Q86Z02); assay: Competitive binding affinity to partial length wild type human HIPK1 expressed in mammalian expression system at 10 uM by kinomescan method relative to control; procedure, shortened: as §1
[32] = biological target: Serine/threonine-protein kinase TAO3 (Homo sapiens) (UniProt Q9H2K8); assay: Competitive binding affinity to partial length wild type human TAOK3 expressed in mammalian expression system at 10 uM by kinomescan method relative to control; procedure, shortened: as §1
[33] = Inhibition of Pim signaling in human KMS-12-BM cells assessed as upregulation of Pim1 expression at […] after 4 to 72 hrs by Western blot method; type: cell-based
[34] = Antiproliferative activity against human U266B1 cells harboring BRAF mutant after 72 hrs by CellTiter-Glo assay; type: functional, cell-based; details: U-266, 72 h
[35] = Antiproliferative activity against human KMS26 cells after 72 hrs by CellTiter-Glo assay; type: functional, cell-based; details: KMS-26, 72 h
[36] = Antiproliferative activity against human KMS28BM cells after 72 hrs by CellTiter-Glo assay; type: functional, cell-based; details: KMS-28BM

C[C@@H]1C[C@H](N)CN(c2ccncc2Nc2ncc3ccc(-c4c(F)cccc4F)nn23)C1
Activity [1]: 6.1% | IC50 [2]: 228 nM | IC50 [3]: 569 nM | Activity [4]: 1.2% | Vd [5]: 7.3 L/kg | CL [6]: 40% | F [7]: 17% | solubility [8]: 180 µg/mL (≈ 413 µM) | solubility [9]: 200 µg/mL (≈ 459 µM) | Activity [10]: 8.4% | Activity (KMS-12-BM [11]): Active | Activity [12]: 0.65% | Activity [13]: 9.2% | MRT [14]: 4.3 h | IC50 [15]: 2120 nM | Activity [16]: 2.3% | IC50 [17]: 216 nM | IC50 [18]: 375 nM | Activity [19]: 4.2% | IC50 [20]: 4380 nM | Activity [21]: 2% | Papp (MDR1): 4.5 ×10⁻⁶ cm/s | IC50 [22]: 337 nM | Activity [23]: 1.4% | IC50 [24]: 100 nM | solubility [25]: 150 µg/mL (≈ 344 µM) | Activity (KMS-12-BM [26]): Active | Activity (Homo sapiens): 3.4% | Activity [27]: 0.6% | AUC [28]: 3.5 µM·h | Activity (KMS-12-BM [29]): Active | microsomal CLint at 1 µM [30]: 69 µL/min/mg | Activity [31]: 7% | Activity [32]: 0.4% | Activity [33]: Active | IC50 [34]: 10000 nM | IC50 [35]: 393 nM | IC50 [36]: 86 nM
